Results collected from several papers.
Lines come from different studies, so protocols differ. pIC50, pKd, pKi: −log10 of the molar value.
Maoa: Amine oxidase [flavin-containing] A (Maoa, Mus musculus, UniProt Q64133)
EPHX2: Bifunctional epoxide hydrolase 2 (EPHX2, Homo sapiens, UniProt P34913)
DDB1: DNA damage-binding protein 1 (DDB1, Homo sapiens, UniProt Q16531)

| SMILES | target | test | setting | quantity | result |
| --- | --- | --- | --- | --- | --- |
| Cc1ccc(F)c(CNS(=O)(=O)c2cccc3cccnc23)c1 | Maoa | enzyme activity, inhibitor, fluorescence |  | pIC50 | 5.56 |
| C[S+]([O-])CCCN=C=S (stereo not shown) | EPHX2 | enzyme activity, inhibitor, fluorescence |  | pIC50 | 4.69 |
| CC[C@H](C)[C@H](NC(=O)[C@H](CO)NC(=O)[C@H](CCC(N)=O)NC(=O)CNC(=O)[C@H](CC(C)C)NC(=O)[C@H](CO)NC(=O)[C@H](CO)NC(=O)[C@H](CCCCN)NC(=O)[C@H](Cc1ccc(O)cc1)NC(=O)[C@@H](NC(=O)[C@H](Cc1ccc(O)cc1)NC(=O)[C@H](Cc1c[nH]cn1)NC(=O)[C@H](CC(C)C)NC(=O)[C@@H](NC(=O)[C@H](CO)NC(=O)[C@@H](NC(=O)[C@H](CCC(N)=O)NC(=O)CN)[C@@H](C)O)[C@@H](C)CC)[C@@H](C)CC)C(=O)N[C@@H](Cc1c[nH]cn1)C(=O)N[C@@H](C)C(=O)N[C@@H](CCC(N)=O)C(=O)N[C@@H](CC(C)C)C(=O)N[C@@H](CCCNC(=N)N)C(=O)N[C@@H](CCC(N)=O)C(=O)N[C@@H](CS)C(=O)N[C@@H](CC(C)C)C(=O)NCC(=O)NCC(=O)NCC(=O)NCC(=O)O | DDB1 | cell-free assay, FP | pH 7.5 | pIC50 | 6.06 |
| CNC(=O)c1ccc(-c2cnn3ccc(C(=O)N(C)c4ccc(Cl)c(C(=O)O)c4)cc23)cc1 | Tyrosine-protein kinase JAK2 (JAK2, Homo sapiens, UniProt O60674) | enzyme activity, inhibitor |  | pIC50 | < 4.52 |
| CC[C@H](C)[C@H](NC(=O)[C@H](CCCCN)NC(=O)[C@@H](NC(=O)[C@H](CCCNC(=N)N)NC(=O)[C@H](CCC(=O)O)NC(=O)[C@H](CC(C)C)NC(=O)[C@H](CCC(N)=O)NC(=O)[C@H](CCCCN)NC(=O)[C@H](CC(C)C)NC(=O)[C@@H](NC(=O)[C@H](Cc1c[nH]cn1)NC(=O)[C@H](CCC(=O)O)NC(=O)[C@@H](N)CCCNC(=N)N)C(C)C)C(C)C)C(=O)N[C@@H](CO)C(=O)NCC(=O)N[C@@H](CCC(N)=O)C(=O)N[C@@H](CC(C)C)C(=O)N[C@@H](CO)C(=O)N1CCC[C@H]1C(=O)N[C@@H](CCCNC(=N)N)C(=O)N[C@@H](CC(C)C)C(=O)N[C@@H](Cc1ccccc1)C(=O)N[C@@H](CCCNC(=N)N)C(=O)N[C@@H](CCCCN)C(=O)N[C@@H](CC(C)C)C(=O)N1CCC[C@H]1C(=O)N1CCC[C@H]1C(=O)N[C@@H](CCCNC(=N)N)C(=O)N[C@H](C(=O)N[C@@H](CS)C(=O)N[C@H](C(=O)N[C@@H](CO)C(=O)O)C(C)C)C(C)C | DDB1 | cell-free assay, FP | pH 7.5 | pIC50 | 7.24 |
| C#CCN(C)CCCOc1ccc(Cl)cc1Cl | Maoa | enzyme activity, inhibitor, fluorescence |  | pIC50 | 7.35 |
| S=C=NCCc1ccccc1 | EPHX2 | enzyme activity, inhibitor, fluorescence |  | pIC50 | 5.12 |
| CC[C@H](C)[C@@H]1NC(=O)[C@H](CC(=O)O)NC(=O)[C@H]([C@@H](C)O)NC(=O)[C@@H]2CSSC[C@@H]3NC(=O)[C@H](CC(C)C)NC(=O)[C@H](CC(N)=O)NC(=O)[C@H](CC(C)C)NC(=O)[C@H](CCCNC(=N)N)NC(=O)[C@H](Cc4ccc(O)cc4)NC(=O)[C@H](CCCCN)NC(=O)[C@H](CCSC)NC(=O)[C@H](CO)NC(=O)[C@H]([C@@H](C)O)NC(=O)[C@H](CCCNC(=N)N)NC(=O)[C@H](CSSC[C@H](NC(=O)[C@H]([C@@H](C)O)NC(=O)[C@H](CCCCN)NC(=O)[C@H](CCCNC(=N)N)NC3=O)C(=O)NCC(=O)N[C@@H](CO)C(=O)N[C@H](C(=O)O)CSSC[C@H](NC(=O)[C@@H](NC(=O)[C@@H](N)CCCNC(=N)N)[C@@H](C)O)C(=O)N[C@@H](CCCCN)C(=O)N[C@@H](CC(=O)O)C(=O)N[C@@H](CC(C)C)C(=O)N[C@@H]([C@@H](C)CC)C(=O)N3CCC[C@H]3C(=O)N[C@@H](C(C)C)C(=O)N[C@@H](CO)C(=O)N[C@@H](CCC(=O)O)C(=O)N2)NC(=O)[C@H](CCCNC(=N)N)NC1=O | Potassium voltage-gated channel subfamily A member 2 (KCNA2, Homo sapiens, UniProt P16389) | ion current, inhibitor, two-electrode voltage clamp | oocytes | pKi | 8.60 |
| COC(=O)c1cc(N(C)C(=O)c2ccn3ncc(-c4ccc(C(=O)O)cc4)c3c2)ccc1Cl | Proto-oncogene tyrosine-protein kinase receptor Ret (RET, Homo sapiens, UniProt P07949) | enzyme activity, inhibitor |  | pIC50 | < 4.52 |
| O=C(C=Cc1ccccc1)Nc1cc(-c2ccnc(N3CCC(O)CC3)c2)ccn1 | Estrogen receptor beta (ESR2, Homo sapiens, UniProt Q92731) | binding, SPR |  | pKd | 5.79 |
